Measured values collected from several papers.
Each line is one published result; the experiments were not run side by side.
Target: Tyrosine-protein kinase FRK (FRK, Homo sapiens, UniProt P42685)

CCN(CC)CCNC(=O)c1c(C)[nH]c(/C=C2\C(=O)Nc3ccc(Cl)cc32)c1C — remaining activity (enzyme activity; inhibitor; 0.5 µM): 59.3%
CCN(CC)CCNC(=O)c1c(C)[nH]c(/C=C2\C(=O)Nc3ccc(F)cc32)c1C — inhibition (enzyme activity; inhibitor; 0.3 µM): 47%
CC(C)(C)c1nc(-c2cccc(NS(=O)(=O)c3c(F)cccc3F)c2F)c(-c2ccnc(N)n2)s1 — remaining activity (enzyme activity; inhibitor; radiometric; 1 µM): 111%
Cc1ccc(Nc2nccc(N(C)c3ccc4c(C)n(C)nc4c3)n2)cc1S(N)(=O)=O — remaining signal (cell-free assay; 0.5 µM): 58.1%
c1nc2c(Nc3ccc4c(c3)OCCO4)nc(Nc3ccc4c(c3)OCCO4)nc2[nH]1 — activity vs control (enzyme activity; inhibitor; 10 µM): 22%
Cc1sc(C(=O)NC2COC2)cc1-n1cc(NC(=O)Nc2c(F)cccc2Cl)cn1 — remaining activity (enzyme activity; inhibitor; 10 µM): 87.3%
COc1cc(-c2cn(C3CCc4c(F)cccc4N(CC(F)(F)F)C3=O)nn2)ccc1-n1cnc(C)c1 (stereo not shown) — remaining binding (cell-free assay; competition with immobilised ligand; 1 µM): 100%
Nc1ncnc2occ(-c3ccc(NC(=O)Nc4cc(C(F)(F)F)ccc4F)cc3)c12 — remaining signal (cell-free assay; inhibitor; 20 µM): 0.15%
CCCOc1ccc([C@@H]2[C@@H](C(=O)O)[C@H](c3ccc4c(c3)OCO4)CN2CC(=O)Nc2c(CC)cccc2CC)cc1 — remaining binding (cell-free assay; competition with immobilised ligand; 1 µM): 89%
CC/C(=N\NC(=O)NCc1cccc(O)c1)c1ccc(O)c(C)c1O — inhibition (enzyme activity; inhibitor; 0.1 µM): 0.5%
CNC(=O)c1cc2c(Oc3ccc(NC(=O)C4(C(=O)Nc5ccc(F)cc5)CC4)cc3)ccnc2cc1OC — inhibition (enzyme activity; inhibitor; radiometric; 1 µM): 99%
CC(C)(O)[C@H]1CC[C@H](Nc2ccc3ncc(-c4cccc(C(F)(F)F)c4)n3n2)CC1 — remaining activity (enzyme activity; inhibitor; 1 µM): 57.7%
CC(=O)N1CCC(c2ccc(C(=O)NC3=NCCN3)cc2C(F)(F)F)CC1 — remaining binding (cell-free assay; competition with immobilised ligand; 1 µM): 97%
COc1cc2c(Nc3ccc(Br)cc3F)ncnc2cc1OCC1CCN(C)CC1 — remaining signal (cell-free assay; 0.5 µM): 79.5%
Cc1ccc(C(=O)Nc2ccc(CN3CCN(C)CC3)c(C(F)(F)F)c2)cc1C#Cc1cnc2cccnn12 — remaining activity (enzyme activity; inhibitor; 23.5 nM): 16%
O=C(Nc1cnn(-c2csc(C(=O)NC3COC3)c2)c1)Nc1ccccc1Cl — remaining activity (enzyme activity; inhibitor; 5 µM): 97.4%
CCOCCn1cc(C(=O)Nc2ccc(-n3nc(-c4cccnc4)cc3C(F)(F)F)cn2)ccc1=O — remaining binding (cell-free assay; competition with immobilised ligand; 1 µM): 100%
COc1cc2ncnc(Nc3ccc(Oc4ccccc4)cc3C)c2cc1OC — inhibition (enzyme activity; inhibitor; 1 µM): 63%
C[C@@]1(Cc2ccc(C#N)cc2)C(=O)N(c2cc(Cl)cc(Cl)c2)c2ncc(C(=O)NC3(c4nc(C5CCC5)no4)CC3)n21 — remaining binding (cell-free assay; competition with immobilised ligand; 1 µM): 81%
N#CCCc1ccc2c(c1)-c1[nH]c3ccc([N+](=O)[O-])cc3c1CC(=O)N2 — remaining signal (cell-free assay; 0.5 µM): 92.7%
CC(=O)Nc1c(C(C)=O)c(=O)n(C)c2nc(-c3ccc(Cl)cc3Cl)c(-c3ccc(Cl)cc3)cc12 — remaining binding (cell-free assay; competition with immobilised ligand; 1 µM): 100%
Cc1cnc(NC2CCOCC2)nc1-n1cnc(C(=O)NC(CN)c2cc(F)cc(Cl)c2)c1 (stereo not shown) — remaining activity (enzyme activity; inhibitor; radiometric; 1 µM): 98%
